Test results as given in ChEMBL document CHEMBL1149185, “Uncharged AZT and D4T derivatives of phosphonoformic and phosphonoacetic acids as anti-HIV pronucleosides” (J Med Chem, 2004).

How the values were obtained:
[1] = Half life for hydrolysis of compound in phosphate buffer of pH 7.2 at 20 degree C; assay type: ADME
MT4 [2] = test: Ratio of CD50 to ID50 was determined; assay type: functional, Homo sapiens
MT4 [3] = test: 50% inhibition of HIV replication in MT-4 cells; assay type: functional; settings: Homo sapiens, read-out: ID50 (the source's name)
Procedure, shortened: (§1)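 HIV-1-infected MT-4 cells (MOI 0.2-0.5; cells at 2 × 10^6 cells/mL, viability >90%) in RPMI-1640 with 10% FBS, L-glutamine, gentamycin and lincomycin. Cultured 3 days with compound at 0.001-100 µg/mL, triplicate per dose. Replication measured as p24 antigen by immunoassay.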

MT4 [4] = test: 90% inhibition of HIV replication in MT-4 cells; assay type: functional, Homo sapiens; procedure, shortened: as §1
MT4 [5] = test: 50% inhibition of MT-4 cell proliferation.; assay type: functional; settings: Homo sapiens, read-out: CD50 (the source's name)
Procedure, shortened: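 MT-4 cells in RPMI-1640 with 10% FBS, cultured 3 days with compound at 0.001-200 µg/mL, triplicate per dose. Cell concentration and viability measured by trypan blue dye exclusion, and CD50 calculated.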

[6] = Half life for the hydrolysis of compound in human blood serum; assay type: ADME, cell-free, Plasma

SMILES | half-life [1] | IS (MT4 [2]) | IC50 (MT4 [3]) | ID90 (MT4 [4]) | CC50 (MT4 [5]) | half-life [6]
CCOP(=O)(OCC1C=CC(n2cc(C)c(=O)[nH]c2=O)O1)C(=O)NC (stereo not drawn) | 15 h | 6592 | 0.013 µM | 0.27 µM | 85.7 µM | 
CCOC(=O)CP(=O)(OCC1OC(n2cc(C)c(=O)[nH]c2=O)CC1N=[N+]=[N-])OC1CCCCC1 (stereo not drawn) | > 8 h | 700 | 0.4 µM | 1.4 µM | 280 µM | 
CCOC(=O)P(=O)(OCC)OCC1OC(n2cc(C)c(=O)[nH]c2=O)CC1N=[N+]=[N-] (stereo not drawn) | 0.167 h | 16338 | 0.0071 µM | 0.016 µM | 116 µM | 
CCOP(=O)(OCC1C=CC(n2cc(C)c(=O)[nH]c2=O)O1)C(N)=O (stereo not drawn) | 7 h | 7143 | 0.03 µM | 7.21 µM | 214 µM | 0.35 h
CCOP(=O)(CC(N)=O)OCC1C=CC(n2cc(C)c(=O)[nH]c2=O)O1 (stereo not drawn) | > 24 h | 49.6 | 5.4 µM | 18.8 µM | 268 µM | > 24 h
CCOC(=O)CP(=O)(OCC)OCC1C=CC(n2cc(C)c(=O)[nH]c2=O)O1 (stereo not drawn) | > 8 h | <13 | > 10 µM |  | 136 µM | 
CCOP(=O)(OCC1C=CC(n2cc(C)c(=O)[nH]c2=O)O1)C(=O)NCCc1ccccc1 (stereo not drawn) | > 20 h | 1555 | 0.043 µM |  | 66.9 µM | 
CCOC(=O)P(=O)(OCC)OCC1C=CC(n2cc(C)c(=O)[nH]c2=O)O1 (stereo not drawn) | 0.5 h | 591 | 0.23 µM | 21.7 µM | 136 µM | 
Cc1cn([C@H]2C[C@H](N=[N+]=[N-])[C@@H](CO)O2)c(=O)[nH]c1=O [ZIDOVUDINE] |  | 11029 | 0.017 µM | 0.75 µM | 188 µM | 
CCOC(=O)CP(=O)(OCC1C=CC(n2cc(C)c(=O)[nH]c2=O)O1)OC1CCCCC1 (stereo not drawn) |  | <13 | > 10 µM |  | 131 µM | 
CCOP(=O)(CC(N)=O)OCC1OC(n2cc(C)c(=O)[nH]c2=O)CC1N=[N+]=[N-] (stereo not drawn) | > 20 h | 1573 | 0.29 µM | 1.68 µM | 456 µM | 
CCOP(=O)(OCC1OC(n2cc(C)c(=O)[nH]c2=O)CC1N=[N+]=[N-])C(=O)NC (stereo not drawn) | 6 h | 470416 | 0.00024 µM | 0.0072 µM | 113 µM | 
Cc1cn([C@H]2C=C[C@@H](CO)O2)c(=O)[nH]c1=O [STAVUDINE] |  | 1308 | 0.24 µM | 23.8 µM |  | 
CCOC(=O)CP(=O)(OCC)OCC1OC(n2cc(C)c(=O)[nH]c2=O)CC1N=[N+]=[N-] (stereo not drawn) |  | >974 | 0.23 µM |  | > 224 µM | 
CCOP(=O)(OCC1OC(n2cc(C)c(=O)[nH]c2=O)CC1N=[N+]=[N-])C(=O)NCCc1ccccc1 (stereo not drawn) | 10 h | 19711 | 0.009 µM |  | 177 µM | 
CCOP(=O)(OCC1OC(n2cc(C)c(=O)[nH]c2=O)CC1N=[N+]=[N-])C(N)=O (stereo not drawn) | 2.5 h | 124300 | 0.002 µM | 0.019 µM | 249 µM | 0.117 h
